Data: article PMC10975593 (ACS Omega, 2024)

Tests used:
ACHN = assay: NCI 60-cell line screen; format: cell-based, human; conditions: for GI50 / IC50 / CC50: Homo sapiens; for CC50: read-out: LC50; for TGI: renal cancer
HCC-2998 = assay: NCI 60-cell line screen; format: cell-based, human; conditions: for TGI: HCC-2998, colon cancer; for GI50 / IC50 / CC50: Homo sapiens; for GI50 / IC50: HCC 2998; for CC50: HCC 2998, read-out: LC50
SN12C = assay: NCI 60-cell line screen; format: cell-based, human; conditions: for GI50 / IC50 / CC50: Homo sapiens; for CC50: read-out: LC50; for TGI: renal cancer
How it was run: (§1)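 Test compounds were submitted to the National Cancer Institute and run under NCI's standard 60-cell-line protocols. Read-outs were taken from percent-growth versus log-concentration curves.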

OVCAR-5 = assay: NCI 60-cell line screen; format: cell-based, human; conditions: for GI50 / IC50 / CC50: Homo sapiens; for GI50 / IC50: OVCAR-5; for CC50: OVCAR-5, read-out: LC50; for TGI: OVCAR-5, ovarian cancer
How it was run: as §1

Staphylococcus aureus = assay: Disc diffusion antimicrobial test; format: cell-based; conditions: Staphylococcus aureus, 24 h, read-out: zone of inhibition (diameter of inhibition)
How it was run: (§2)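 Disc diffusion on nutrient agar, test compound at 100 μg/mL with DMSO as solvent. Plates incubated at 37 °C for 24 h after inoculation, then zone of inhibition measured and compared with standards. Controls were DMSO, amoxicillin, ciprofloxacin and tetracycline.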

SK-MEL-2 = assay: NCI 60-cell line screen; format: cell-based, human; conditions: for GI50 / IC50 / CC50: Homo sapiens; for GI50 / IC50: SK-MEL-2; for CC50: SK-MEL-2, read-out: LC50; for TGI: SK-MEL-2, melanoma
How it was run: as §1

[1] = tested on: MCF-7 and A549 cancer cell lines; assay: MTT assay, range over both cell lines; format: cell-based; conditions: read-out: IC50 values, range
How it was run: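 A549 in DMEM and MCF-7 in RPMI, each with 10% heat-inactivated FBS, 1% penicillin/streptomycin and 2 mmol/L glutamine at 37 °C, 5% CO2. Seeded at 2000 (A549) or 10,000 (MCF-7) cells/well and attached 24 h. Then 72 h with test compound at varying concentrations. MTT (5 mg/mL stock) added for 4 h at 37 °C, formazan dissolved in DMSO, absorbance read at 450/540 nm. Triplicates in three separate experiments.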

SNB-75 = assay: NCI 60-cell line screen; format: cell-based, human; conditions: for GI50 / IC50 / CC50: Homo sapiens; for GI50 / IC50: SNB-75; for CC50: SNB-75, read-out: LC50; for TGI: SNB-75, CNS cancer
How it was run: as §1

SW-620 = assay: NCI 60-cell line screen; format: cell-based, human; conditions: for GI50 / IC50 / CC50: Homo sapiens; for GI50 / IC50: SW-620; for CC50: SW-620, read-out: LC50; for TGI: SW-620, colon cancer
How it was run: as §1

MCF-7 = assay: NCI 60-cell line screen; format: cell-based, human; conditions: for GI50 / IC50 / CC50: Homo sapiens; for GI50 / IC50: MCF7; for CC50: MCF7, read-out: LC50; for TGI: MCF-7, breast cancer
NCI 60 cell line panel = assay: NCI 60-cell line inhibition, range over panel; format: cell-based; conditions: Homo sapiens; for GI50: read-out: GI50, range over cell lines; for IC50: read-out: IC50, range over cell lines
DU-145 = assay: NCI 60-cell line screen; format: cell-based, human; conditions: for TGI: DU-145, prostate cancer; for GI50 / IC50 / CC50: Homo sapiens; for GI50 / IC50: DU-145; for CC50: DU-145, read-out: LC50
K-562 = assay: NCI 60-cell line screen; format: cell-based, human; conditions: for GI50 / IC50 / CC50: Homo sapiens; for GI50 / IC50: K562; for CC50: K562, read-out: LC50; for TGI: K-562, leukemia
KM12 = assay: NCI 60-cell line screen; format: cell-based, human; conditions: for GI50 / IC50 / CC50: Homo sapiens; for GI50 / IC50: KM12; for CC50: KM12, read-out: LC50; for TGI: KM12, colon cancer
HOP-62 = assay: NCI 60-cell line screen; format: cell-based, human; conditions: for TGI: HOP-62, non-small cell lung cancer; for GI50 / IC50 / CC50: Homo sapiens; for GI50 / IC50: HOP-62; for CC50: HOP-62, read-out: LC50
SF-268 = assay: NCI 60-cell line screen; format: cell-based, human; conditions: for GI50 / IC50 / CC50: Homo sapiens; for GI50 / IC50: SF-268; for CC50: SF-268, read-out: LC50; for TGI: SF-268, CNS cancer
How it was run: as §1

A498 = assay: NCI 60-cell line screen; format: cell-based, human; conditions: for TGI: A498, renal cancer; for GI50 / IC50 / CC50: Homo sapiens; for GI50 / IC50: A498; for CC50: A498, read-out: LC50
BT-549 = assay: NCI 60-cell line screen; format: cell-based, human; conditions: for TGI: BT-549, breast cancer; for GI50 / IC50 / CC50: Homo sapiens; for GI50 / IC50: BT-549; for CC50: BT-549, read-out: LC50
SF-295 = assay: NCI 60-cell line screen; format: cell-based, human; conditions: for GI50 / IC50 / CC50: Homo sapiens; for GI50 / IC50: SF-295; for CC50: SF-295, read-out: LC50; for TGI: SF-295, CNS cancer
How it was run: as §1

CCRF-CEM = assay: NCI 60-cell line screen; format: cell-based, human; conditions: for GI50 / IC50 / CC50: Homo sapiens; for CC50: read-out: LC50; for TGI: leukemia
TK-10 = assay: NCI 60-cell line screen; format: cell-based, human; conditions: for GI50 / IC50 / CC50: Homo sapiens; for GI50 / IC50: TK-10; for CC50: TK-10, read-out: LC50; for TGI: TK-10, renal cancer
How it was run: as §1

OVCAR-4 = assay: NCI 60-cell line screen; format: cell-based, human; conditions: for GI50 / IC50 / CC50: Homo sapiens; for GI50 / IC50: OVCAR-4; for CC50: OVCAR-4, read-out: LC50; for TGI: OVCAR-4, ovarian cancer
UO-31 = assay: NCI 60-cell line screen; format: cell-based, human; conditions: for GI50 / IC50 / CC50: Homo sapiens; for GI50 / IC50: UO-31; for CC50: UO-31, read-out: LC50; for TGI: UO-31, renal cancer
How it was run: as §1

SNB-19 = assay: NCI 60-cell line screen; format: cell-based, human; conditions: for GI50 / IC50 / CC50: Homo sapiens; for GI50 / IC50: SNB-19; for CC50: SNB-19, read-out: LC50; for TGI: SNB-19, CNS cancer
How it was run: as §1

Escherichia coli = assay: Disc diffusion antimicrobial test; format: cell-based; conditions: Escherichia coli, 24 h, read-out: zone of inhibition (diameter of inhibition)
How it was run: as §2

## O=C(CNc1ccc([N+](=O)[O-])cc1)Nc1nc2ccccc2s1 [OMS5, N-(1,3-benzothiazol-2-yl)-2-(4-nitroanilino)acetamide]
ACHN
  GI50: 0.4 µM
  IC50: 0.8 µM
  CC50: 33.1 µM
  TGI: 8.5 µM
HCC-2998
  TGI: 2.2 µM
  GI50: 0.9 µM
  IC50: 1.6 µM
  CC50: 5.3 µM
SN12C
  GI50: 0.6 µM
  IC50: 1.5 µM
  CC50: 57.5 µM
  TGI: 4.9 µM
OVCAR-5
  GI50: 1 µM
  IC50: 2.5 µM
  CC50: 46.8 µM
  TGI: 5.4 µM
Staphylococcus aureus
  zone of inhibition at 100 µg/mL: 0 mm
SK-MEL-2
  GI50: 1.3 µM
  IC50: 3 µM
  CC50: 6.3 µM
  TGI: 2.8 µM
[1]
  IC50: 22.1 to 61 µM
SNB-75
  GI50: 1.4 µM
  IC50: 3 µM
  CC50: 5.9 µM
  TGI: 2.9 µM
SW-620
  GI50: 0.5 µM
  IC50: 0.7 µM
  CC50: 43.7 µM
  TGI: 7.2 µM
MCF-7
  GI50: 0.4 µM
  IC50: 0.5 µM
  CC50: 74.1 µM
  TGI: 10 µM
NCI 60 cell line panel
  GI50: 0.36 to 2.3 µM
  IC50: 0.44 to 12 µM
DU-145
  TGI: 12 µM
  GI50: 0.8 µM
  IC50: 1.8 µM
  CC50: 52.5 µM
K-562
  GI50: 0.5 µM
  IC50: 0.6 µM
  CC50: > 100 µM
  TGI: 100 µM
KM12
  GI50: 1.2 µM
  IC50: 2.5 µM
  CC50: 52.5 µM
  TGI: 12 µM
HOP-62
  TGI: 4.9 µM
  GI50: 1.2 µM
  IC50: 3 µM
  CC50: 25.1 µM
SF-268
  GI50: 1.3 µM
  IC50: 3.5 µM
  CC50: 51.3 µM
  TGI: 6.6 µM
A498
  TGI: 6.5 µM
  GI50: 1.4 µM
  IC50: 7.2 µM
  CC50: 28.8 µM
BT-549
  TGI: 6.5 µM
  GI50: 2 µM
  IC50: 5.4 µM
  CC50: 27.5 µM
SF-295
  GI50: 0.7 µM
  IC50: 1.4 µM
  CC50: 24 µM
  TGI: 4.4 µM
CCRF-CEM
  GI50: 0.9 µM
  IC50: 2.3 µM
  CC50: > 100 µM
  TGI: 50 µM
TK-10
  GI50: 1.5 µM
  IC50: 10 µM
  CC50: > 100 µM
  TGI: 15 µM
OVCAR-4
  GI50: 1 µM
  IC50: 3 µM
  CC50: 40.7 µM
  TGI: 5.1 µM
UO-31
  GI50: 0.5 µM
  IC50: 1.3 µM
  CC50: 26.9 µM
  TGI: 3.8 µM
SNB-19
  GI50: 1 µM
  IC50: 2.6 µM
  CC50: 95.5 µM
  TGI: 10 µM
Escherichia coli
  zone of inhibition at 100 µg/mL: 0 mm

## O=C(CN1CCN(CC(=O)Nc2nc3ccccc3s2)CC1)Nc1ccc([N+](=O)[O-])cc1 [OMS14, N-(benzo[d]thiazol-2-yl)-2-(4-(2-((4-nitrophenyl)amino)-2-oxoethyl)piperazin-1-yl)acetamide]
ACHN
  GI50: 1.1 µM
  IC50: 2.1 µM
  CC50: 22.9 µM
  TGI: 4.4 µM
HCC-2998
  TGI: 3.9 µM
  GI50: 1.7 µM
  IC50: 3.1 µM
  CC50: 8.9 µM
SN12C
  GI50: 1.9 µM
  IC50: 3.5 µM
  CC50: > 100 µM
  TGI: 5.4 µM
OVCAR-5
  GI50: 1.5 µM
  IC50: 3.2 µM
  CC50: 57.5 µM
  TGI: 4.8 µM
Staphylococcus aureus
  zone of inhibition at 100 µg/mL: 15 mm
SK-MEL-2
  GI50: 1.8 µM
  IC50: 3.5 µM
  CC50: 6.9 µM
  TGI: 3.5 µM
[1]
  IC50: 22.1 to 61 µM
SNB-75
  GI50: 2 µM
  IC50: 6.6 µM
  CC50: 24 µM
  TGI: 6.0 µM
SW-620
  GI50: 0.8 µM
  IC50: 1.1 µM
  CC50: 87.1 µM
  TGI: 5.9 µM
MCF-7
  GI50: 2.8 µM
  IC50: 4.1 µM
  CC50: 61.7 µM
  TGI: 7.8 µM
NCI 60 cell line panel
  GI50: 0.66 to 3.02 µM
  IC50: 0.81 to 9.1 µM
DU-145
  TGI: 7.9 µM
  GI50: 2.2 µM
  IC50: 3.5 µM
  CC50: 38.9 µM
K-562
  GI50: 2.6 µM
  IC50: 3 µM
  CC50: > 100 µM
  TGI: 100 µM
KM12
  GI50: 2.9 µM
  IC50: 4.5 µM
  CC50: 74.1 µM
  TGI: 13.5 µM
HOP-62
  TGI: 3.7 µM
  GI50: 1.7 µM
  IC50: 3.2 µM
  CC50: 8.3 µM
SF-268
  GI50: 2.2 µM
  IC50: 4.6 µM
  CC50: 43.7 µM
  TGI: 7.1 µM
A498
  TGI: 3.7 µM
  GI50: 1.7 µM
  IC50: 3.8 µM
  CC50: 7.9 µM
BT-549
  TGI: 9.8 µM
  GI50: 3 µM
  IC50: 7.8 µM
  CC50: 36.3 µM
SF-295
  GI50: 2.2 µM
  IC50: 3.7 µM
  CC50: 28.8 µM
  TGI: 7.1 µM
CCRF-CEM
  GI50: 2.5 µM
  IC50: 4 µM
  CC50: > 100 µM
  TGI: 17.4 µM
TK-10
  GI50: 2.2 µM
  IC50: 6.2 µM
  CC50: > 100 µM
  TGI: 7.1 µM
OVCAR-4
  GI50: 2.4 µM
  IC50: 5.2 µM
  CC50: 75.9 µM
  TGI: 8.3 µM
UO-31
  GI50: 1.3 µM
  IC50: 2.5 µM
  CC50: 8.5 µM
  TGI: 3.3 µM
SNB-19
  GI50: 2.8 µM
  IC50: 4.9 µM
  CC50: > 100 µM
  TGI: 12.3 µM
Escherichia coli
  zone of inhibition at 100 µg/mL: 0 mm
